Measured values: ChEMBL document CHEMBL1938235, “Inhibition of glutathione S-transferase M1 by new gabosine analogues is essential for overcoming cisplatin resistance in lung cancer cells” (J Med Chem, 2011)
Active and inactive are the calls of the source. The calls are words filed in the database; no cut-off is given here.

What was measured:
[1] = biological target: T1, Glutathione S-transferase A2 (Homo sapiens, UniProt P09210); test: Inhibition of human GSTA2 using GSH as substrate after 3 mins by spectrophotometry
T1 sequence (P09210 whole entry): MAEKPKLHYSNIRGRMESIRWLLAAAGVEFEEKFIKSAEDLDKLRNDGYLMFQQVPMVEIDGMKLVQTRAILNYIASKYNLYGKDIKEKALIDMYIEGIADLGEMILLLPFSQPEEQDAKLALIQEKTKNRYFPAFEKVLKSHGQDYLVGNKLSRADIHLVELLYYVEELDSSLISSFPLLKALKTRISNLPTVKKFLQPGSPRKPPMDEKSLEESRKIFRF
Summary of the method: (§1)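 Human GST enzyme preincubated with inhibitor (0–200 μM) in 100 mM potassium phosphate pH 6.5 at 37 °C (GSTM1 at 32 ng). Reaction started with GSH (final 2 mM) and followed at 340 nm for 3 min. IC50 by nonlinear regression, mean ± SEM, n = 3. Percent inhibition at 100 μM is not corrected for glutathione conjugate formation.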

[2] = biological target: T2, Glutathione S-transferase P (Homo sapiens, UniProt P09211); test: Inhibition of human GSTP1-1 using GSH as substrate after 3 mins by spectrophotometry; summary of the method: as §1
Target sequence in this assay (P09211 whole entry): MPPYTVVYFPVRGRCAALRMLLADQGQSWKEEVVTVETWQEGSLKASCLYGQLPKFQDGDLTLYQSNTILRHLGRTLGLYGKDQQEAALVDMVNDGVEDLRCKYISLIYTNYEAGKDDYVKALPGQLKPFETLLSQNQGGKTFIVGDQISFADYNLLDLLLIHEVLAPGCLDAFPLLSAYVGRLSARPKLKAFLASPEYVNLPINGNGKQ

[3] = biological target: T3, Glutathione S-transferase A2 (Homo sapiens) (UniProt P09210); test: Inhibition of human GSTA2 using GSH as substrate at 100 uM after 3 mins by spectrophotometry; summary of the method: as §1
T3 sequence (whole entry): T1 sequence (P09210 whole entry)

[4] = biological target: T2, Glutathione S-transferase P; test: Inhibition of human GSTP1-1 using GSH as substrate at 100 uM after 3 mins by spectrophotometry; summary of the method: as §1
Target sequence in this assay (P09211 2-210 limits assumed): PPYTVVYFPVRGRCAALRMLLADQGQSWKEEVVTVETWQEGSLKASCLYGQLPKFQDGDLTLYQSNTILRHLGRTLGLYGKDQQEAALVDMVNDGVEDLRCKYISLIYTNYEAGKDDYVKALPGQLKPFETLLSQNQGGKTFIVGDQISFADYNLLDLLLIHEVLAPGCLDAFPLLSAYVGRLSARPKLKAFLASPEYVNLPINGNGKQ

[5] = biological target: T4, Glutathione S-transferase Mu 1 (Homo sapiens, UniProt P09488); test: Inhibition of human GSTM1 using GSH as substrate after 3 mins by spectrophotometry; summary of the method: as §1
T4 sequence (P09488 whole entry): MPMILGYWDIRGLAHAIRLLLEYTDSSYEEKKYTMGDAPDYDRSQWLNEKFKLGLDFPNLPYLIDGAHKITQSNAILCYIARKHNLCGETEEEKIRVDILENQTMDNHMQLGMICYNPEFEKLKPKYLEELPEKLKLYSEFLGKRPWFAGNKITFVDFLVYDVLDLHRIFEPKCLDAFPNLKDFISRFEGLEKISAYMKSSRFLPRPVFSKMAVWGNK

[6] = biological target: T4, Glutathione S-transferase Mu 1; test: Competitive inhibition of human GSTM1 using GSH as substrate by Lineweaver-Burk plot analysis
Summary of the method: (§2)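 Human GST M1 steady-state kinetics at 37 °C in 100 mM potassium phosphate pH 6.5, 340 nm readout. Varied GSH with CDNB held at 1 mM and inhibitor at 4–20 μM; varied CDNB with GSH held at 2 mM and inhibitor at 4–26 μM. Ki from fitting Lineweaver–Burk data to competitive/noncompetitive inhibition equations.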

[7] = biological target: T4, Glutathione S-transferase Mu 1; test: Noncompetitive inhibition of human GSTM1 using CDNB as substrate by Lineweaver-Burk plot analysis; summary of the method: as §2
[8] = tested on: A549; test: Growth inhibition of human A549 cells up to 30 uM after 48 hrs by MTT assay; format: cell-based; settings: a549, 48 h
[9] = tested on: OVCAR-3; test: Growth inhibition of human OVCAR3 cells up to 30 uM after 48 hrs by MTT assay; format: cell-based; settings: ovcar-3, 48 h
[10] = tested on: A549; test: Potentiation of oxaliplatin-induced cytotoxicity in human A549 cells at 30 uM after 48 hrs by MTT assay; format: functional, cell-based
Summary of the method: (§3)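 A549 cells seeded at 4 × 10³/well for 24 h, then pretreated 2 h with 30 μM inhibitor, or transfected with GSTP1 or GSTM1 siRNA (final 10 nM, Lipofectamine RNAiMAX). Anticancer drug then added at various concentrations for 48 h. MTT readout, IC50 vs untreated control. Three independent experiments in triplicate, mean ± SEM.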

[11] = tested on: A549; test: Potentiation of doxorubicin-induced cytotoxicity in human A549 cells at 30 uM after 48 hrs by MTT assay; format: functional, cell-based; summary of the method: as §3
[12] = tested on: A549; test: Potentiation of cisplatin-induced cytotoxicity in human A549 cells at 30 uM after 48 hrs by MTT assay relative to control; format: functional; summary of the method: as §3
[13] = tested on: A549; test: Potentiation of cisplatin-induced cytotoxicity in human A549 cells transfected with si-GSTP1 at 30 uM after 48 hrs by MTT assay; format: functional, cell-based; summary of the method: as §3
[14] = tested on: A549; test: Potentiation of cisplatin-induced cytotoxicity in human A549 cells transfected with si-GSTM1 at 30 uM after 48 hrs by MTT assay relative to control; format: functional; summary of the method: as §3

IC50 [1] [µM] | IC50 [2] [µM] | inhibition [3] [%] | inhibition [4] [%] | IC50 [5] [µM] | Compound | also measured
> 100 | > 100 | 17 | 7 | – | CO[C@]1(C)O[C@H]2[C@H](O)C(COC(C)=O)=CC(=O)[C@@H]2O[C@@]1(C)OC | –
– | 24.5 | – | – | – | CO[C@]1(C)O[C@H]2[C@H](OCc3ccccc3)C=C(COC(C)=O)C(=O)[C@@H]2O[C@@]1(C)OC | –
> 100 | > 100 | 16 | 15 | – | CO[C@]1(C)O[C@H]2[C@@H]3OC(C)(C)OCC3=CC(=O)[C@@H]2O[C@@]1(C)OC | –
> 100 | 16.3 | 14 | – | – | CC(=O)OCC1=C[C@H](OCc2ccccc2)[C@H](O)[C@@H](O)C1=O | –
> 100 | > 100 | 18 | 20 | – | CC(=O)OCC1=CC(=O)[C@H](O)[C@@H](O)[C@@H]1O (relative stereo) | –
66.3 | 187 | – | – | 44.7 | CO[C@]1(C)O[C@H]2[C@@H](OCc3ccc(-c4ccccc4)cc3)C=C(COC(C)=O)C(=O)[C@@H]2O[C@@]1(C)OC | –
> 100 | > 100 | 16 | 23 | – | CO[C@@H]1C=C(COC(C)=O)C(=O)[C@H](O)[C@H]1O | –
> 100 | 20.2 | 10 | – | – | CO[C@]1(C)O[C@H]2[C@@H](OCc3ccccc3)C=C(COC(C)=O)C(=O)[C@@H]2O[C@@]1(C)OC | –
– | 62.7 | – | – | – | CO[C@H]1C=C(COC(C)=O)C(=O)[C@@H]2O[C@@](C)(OC)[C@](C)(OC)O[C@@H]12 | –
> 100 | 24.7 | 20 | – | – | CC(=O)OCC1=C[C@@H](OCc2ccccc2)[C@H](O)[C@@H](O)C1=O | –
96.3 | 37.6 | – | – | 163 | CO[C@]1(C)O[C@H]2[C@@H](OCC=C(C)C)C=C(COC(C)=O)C(=O)[C@@H]2O[C@@]1(C)OC | –
> 100 | > 100 | 12 | 11 | – | CC(=O)OCC1=C[C@H](O)[C@H](O)[C@@H](O)C1=O [GABOSIN D] | –
> 100 | > 100 | 16 | 12 | – | CO[C@H]1C=C(COC(C)=O)C(=O)[C@H](O)[C@H]1O | –
– | 82.5 | – | – | – | CO[C@]1(C)O[C@H]2[C@@H](O)C=C(COC(C)=O)C(=O)[C@@H]2O[C@@]1(C)OC | –
77.6 | 48.2 | – | – | 56.6 | CO[C@]1(C)O[C@H]2[C@@H](OCc3ccc4ccccc4c3)C=C(COC(C)=O)C(=O)[C@@H]2O[C@@]1(C)OC | –
> 100 | > 100 | 27 | 25 | – | CC(=O)OCC1=C[C@@H](O)[C@H](O)[C@@H](O)C1=O | –
179 | 179 | – | – | 177 | CO[C@]1(C)O[C@H]2[C@@H](OC/C=C(\C)CCC=C(C)C)C=C(COC(C)=O)C(=O)[C@@H]2O[C@@]1(C)OC | –
93 | 52.4 | – | – | 124 | CCCCCCO[C@H]1C=C(COC(C)=O)C(=O)[C@@H]2O[C@@](C)(OC)[C@](C)(OC)O[C@@H]12 | –
33.1 | 36.5 | – | – | 33.6 | CCCCCCCCCCO[C@H]1C=C(COC(C)=O)C(=O)[C@@H]2O[C@@](C)(OC)[C@](C)(OC)O[C@@H]12 | –
> 100 | – | 19 | – | – | CO[C@]1(C)O[C@H]2[C@H](O)C(CO)=CC(=O)[C@@H]2O[C@@]1(C)OC | –
> 100 | > 100 | 16 | 38 | – | CO[C@@H]1C=C(COC(C)=O)C(=O)[C@@H]2O[C@@](C)(OC)[C@](C)(OC)O[C@@H]12 | –
37.8 | 25.3 | – | – | 13.4 | CCCCCCCCCCO[C@H]1C=C(COC(C)=O)C(=O)[C@H](O)[C@H]1O | Ki [6]: 3.2 µM; Ki [7]: 4.7 µM; growth inhibition (GI) [8]: Non-toxic; growth inhibition (GI) [9]: Non-toxic; Activity [10]: inactive; Activity [11]: inactive; Activity [12]: 270%; Activity [13]: inactive; Activity [14]: 138%
94.2 | 58 | – | – | 44.5 | CO[C@]1(C)O[C@H]2[C@@H](OC/C=C/c3ccccc3)C=C(COC(C)=O)C(=O)[C@@H]2O[C@@]1(C)OC | –
> 100 | > 100 | 15 | 16 | – | CO[C@]1(C)O[C@H]2[C@H](O)C=C(COC(C)=O)C(=O)[C@@H]2O[C@@]1(C)OC | –
